Source: the EternaBench riboswitch data

Test system: MS2 coat protein
Assay: apparent Kd, MS2 coat protein; higher = weaker binding; RNA-MaP array; FMN 200 µM where present
Procedure, shortened: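 Stalled E. coli RNA polymerase transcribed the designs on Illumina sequencing-chip clusters. SNAP-549-labelled MS2 coat protein was titrated from 0.7 or 1.5 nM, doubling to 3 µM, without and then with constant ligand, in 100 mM Tris-HCl pH 7.5, 80 mM KCl, 4 mM MgCl2, BSA, DTT, yeast tRNA and Tween-20. Per-cluster binding curves were fitted to green signal normalised to red-channel RNA signal and control-cluster median Fmax. The apparent Kd is the median of the filtered fits.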

[1] = designed as: OFF switch for flavin mononucleotide, no ligand
[2] = ligand present: flavin mononucleotide, designed as: OFF switch for flavin mononucleotide
[3] = designed as: ON switch for flavin mononucleotide, no ligand
[4] = ligand present: flavin mononucleotide, designed as: ON switch for flavin mononucleotide

Row | Sequence | apparent Kd [1] [nM] | apparent Kd [2] [nM] | apparent Kd [3] [nM] | apparent Kd [4] [nM]
1 | UCCUGGCGAGGAUAUACAAUGUUUUUCGCGUUUUGUUUCGAACAUGAGGAUCACCCAUGUAGAAGGUGCUACUG | 38.3 | 41 |  | 
2 | UCCUUGUCCUGAGGAUAUCCGCGGUUCCCAAAAGGAGAAGGCAGGACAUGAGGAUCACCCAUGUACCCAGAAAACGUACAGAGU | 44.7 | 162 |  | 
3 | UCCUUGUUCUGAGGAUAUCCGCGGUUCCCAAAAGGAGAAGGCAGGACAUGAGGAUCACCCAUGUACCCAGAAAACGUGCAGAGU | 9.85 | 37.4 |  | 
4 | UCGAACGGAAAUAAAGUAAAUAGACAUGAGGAUCACCCAUGUAAGGAUAUGCCUACUAAAAGUAGGCAGAAGGUACGCGUUCGA | 17.5 | 19.2 |  | 
5 | UCGAAGUCCGCCGGACGGCGAGCGAGAAGGCACAAUGAAACGACUCUACAUGAGGAUCACCCAUGUGAGGAUAUCGCGACCUAG | 8.27 | 57.7 |  | 
6 | UCGAGUCAUGAGAAGGACUGAUGUUACAUGAGGAUCACCCAUGUCAUGGGUAGGAUAUCAUUGACACGGCCGUACCUCUCUUAC |  |  | 355 | 78.2
7 | UCGCGGUGAGGAUAUAGGUCAAUGCAGGGUCACCAGAUUGCCUAGAAGGCACAUGAGGAUCACCCAUGUGGUAG | 49 | 157 |  | 
8 | UCGCUGCGAGGAUAUACGUUUGCGCGCUUUCGUUUGCGCGUACAUGAGGAUCACCCAUGUAGAAGGCGCGCUGC | 15.5 | 15.5 |  | 
9 | UCGGCGCGAGGAUAUACGGUUGCUUUUUAGGGUCGUGGCGUACAUGAGGAUCACCCAUGUAGAAGGCGCGCCGC | 16.1 | 30.2 |  | 
10 | UCGGCGCGAGGAUAUGCGGCUGCUGCUUCGGGCCGUGGCGUACAUGAGGAUCACCCAUGUAGAAGGCGCGCCGC | 13.1 | 14.1 |  | 
11 | UCGGCGCGAGGAUAUGCGGUUUGUGCUUUGGGCCCUCGCGUACAUGAGGAUCACCCAUGUAGAAGGCGCGCCGC | 192 | 212 |  | 
12 | UCGGGUUAUACAGGAUAUGUUUAGGUUUAUUCAUGCAGUUAUUAAUUUAUGACAGAAGGGUAUACAUGAGGAUCACCCAUGUCA | 542 | 387 |  | 
13 | UCGGUGACAGGAUAUACAUGAGGAUCACCCAUGUUAAGAAGAGAAAGGGCAGGAAGAGGUAGAAGGGUCGCUGU | 51.7 | 69 |  | 
14 | UCGUACAUUCGAGGAUAUCGGUGAUAUAUAUUACGAGAAGGCGAUUGUUUGUUUUACGCCUUAGACAUGAGGAUCACCCAUGUA |  |  | 77.7 | 55.2
15 | UCGUCCACGGAGAAGGGCACAUGAGGAUCACCCAUGUGGGCUUGGUGGUGGUGGUGUUAAAAUGUGUAGGAUAUCCAGGGCCGU | 19.5 | 20.6 |  | 
16 | UCGUCCUCGUGCUAGGAUAUCCAUCGUAAAACAUGAGGAUCACCCAUGUAGAAAUGCGCCUACGAGGAGAAGGAGCGAUGUGGAU |  |  | 20.6 | 15.2
17 | UCGUGUUAUACAGGAUAUGUUUAGGUAUAAUCAUUCAGUUAUUAAUUAAUGACAGAAGGGUAAACAUGAGGAUCACCCAUGUCA | 179 | 121 |  | 
18 | UCGUUUAUACAAGGAUAUCAAUUAUAGCUAAAUUUAACAUGAGGAUCACCCAUGUAACUAUGGAGUGAGAAGGUGUAAUGACUU |  |  | 401 | 251
19 | UCUAAUUAGUGAGGAUAUACAUAAUUUAUAACUGUAGAAGGCACAAACCUCAAGACAUGAGGAUCACCCAUGUGGUAUUUAGAU | 150 | 354 |  | 
20 | UCUAGACAUGAGGAUCACCCAUGUGAGGAUAUGAUGCGAUCGUCGAAAGACGAUAGCAUCAGAAGGCACAAAUG | 66.5 | 200 |  | 
21 | UCUCGCUGGCGAGGAUAUCCUGUGCGGUUCCGGCUCGUGUCUGUUACAUGAGGAUCACCCAUGUGGGAGAAGGUGCCUGUGGCU | 32.7 | 32.6 |  | 
22 | UCUGCUCGAGGAUAUACAUGAGGAUCACCCAUGUAUCCCAGAAGCAUGGCCUCAGGAUGUAGAAGGCGACGCUA | 14.1 | 18.5 |  | 
23 | UCUUAUUGAGGAUAUACAUUAAUUUACAUGAGGAUCACCCAUGUUCUUCAAUGUAUAUAUGUAGAAGGCAGAAGAA | 18.5 | 42 |  | 
